Active and inactive are the calls of the source. The calls are words filed in the database; no cut-off is given here.
Experiments:
[1] = target: T1, Tyrosyl-DNA phosphodiesterase 1 (Homo sapiens, UniProt Q9NUW8); assay: Inhibition of human recombinant Tdp1 using 5'-[32P]-labeled single-stranded DNA oligonucleotide containing 3'-phosphotyrosine as substrate assessed as prevention of generation of oligonucleotide with free 3'-phosphate after 15 mins by PAGE analysis
[2] = target: T1, Tyrosyl-DNA phosphodiesterase 1; assay: Inhibition of human Tdp1 in Tdp1-deficient chicken DT40 whole cell extract using 5'-[32P]-labeled single-stranded DNA oligonucleotide containing 3'-phosphotyrosine as substrate after 15 mins by PAGE analysis
[3] = target: T2, DNA topoisomerase 1 (Homo sapiens) (UniProt P11387); assay: Inhibition of human recombinant Top1-mediated DNA cleavage by polyacrylamide gel electrophoresis relative to camptothecin; design: concentration or dose not given beside the values
T2 sequence (whole entry): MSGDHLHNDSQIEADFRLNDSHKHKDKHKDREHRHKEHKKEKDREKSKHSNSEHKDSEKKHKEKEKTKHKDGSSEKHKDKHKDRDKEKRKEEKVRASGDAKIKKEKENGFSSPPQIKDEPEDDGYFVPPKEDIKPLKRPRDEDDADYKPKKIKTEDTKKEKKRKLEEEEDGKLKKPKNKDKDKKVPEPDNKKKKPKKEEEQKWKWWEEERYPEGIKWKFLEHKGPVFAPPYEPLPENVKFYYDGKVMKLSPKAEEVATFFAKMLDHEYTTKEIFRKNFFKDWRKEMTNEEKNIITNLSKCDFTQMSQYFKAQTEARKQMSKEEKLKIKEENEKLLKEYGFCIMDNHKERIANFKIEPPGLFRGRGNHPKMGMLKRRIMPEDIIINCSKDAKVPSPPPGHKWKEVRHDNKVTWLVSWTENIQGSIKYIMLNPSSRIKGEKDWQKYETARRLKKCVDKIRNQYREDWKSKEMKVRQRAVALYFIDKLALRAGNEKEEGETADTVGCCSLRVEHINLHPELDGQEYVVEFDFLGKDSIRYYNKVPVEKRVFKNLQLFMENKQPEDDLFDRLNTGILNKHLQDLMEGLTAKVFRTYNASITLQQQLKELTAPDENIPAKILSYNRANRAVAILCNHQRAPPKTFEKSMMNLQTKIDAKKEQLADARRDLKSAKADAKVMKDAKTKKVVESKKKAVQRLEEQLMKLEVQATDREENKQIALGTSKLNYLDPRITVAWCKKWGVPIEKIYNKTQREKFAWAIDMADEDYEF
In short: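 Baculovirus-purified human recombinant Top1 was incubated for 20 min at 25 °C, with compounds at various concentrations, with about 2 nM of a 117-bp oligonucleotide 3′-end-labeled with [α-³²P]dGTP. Reactions were stopped with 0.5% SDS and run on 20% denaturing PAGE. Cleavage bands were phosphorimaged and graded semiquantitatively against 1 μM camptothecin.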

[4] = Growth inhibition of human NCI60 cells; assay type: functional
[5] = target: T1, Tyrosyl-DNA phosphodiesterase 1; assay: Binding affinity to human recombinant Tdp1 at 0.4 to 33 uM by surface plasmon resonance spectroscopy analysis
In short: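 Amine-coupled to a CM5 chip to about 4000 RU; before coupling, Tdp1 (1 μM) was preloaded for 20 min with 2 μM 3′-phosphate 14-mer in 10 mM sodium acetate pH 4.5 to shield the active site, then the oligo was stripped with 1 M NaCl. Analyte was injected in 10 mM Hepes, 150 mM NaCl, 0.01% Tween 20, 5% DMSO, pH 7.5, at 30 μL/min, 25 °C. Responses were corrected against a Tdp1-free reference surface, buffer cycles and DMSO calibration.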

T1 sequence (Q9NUW8 whole entry): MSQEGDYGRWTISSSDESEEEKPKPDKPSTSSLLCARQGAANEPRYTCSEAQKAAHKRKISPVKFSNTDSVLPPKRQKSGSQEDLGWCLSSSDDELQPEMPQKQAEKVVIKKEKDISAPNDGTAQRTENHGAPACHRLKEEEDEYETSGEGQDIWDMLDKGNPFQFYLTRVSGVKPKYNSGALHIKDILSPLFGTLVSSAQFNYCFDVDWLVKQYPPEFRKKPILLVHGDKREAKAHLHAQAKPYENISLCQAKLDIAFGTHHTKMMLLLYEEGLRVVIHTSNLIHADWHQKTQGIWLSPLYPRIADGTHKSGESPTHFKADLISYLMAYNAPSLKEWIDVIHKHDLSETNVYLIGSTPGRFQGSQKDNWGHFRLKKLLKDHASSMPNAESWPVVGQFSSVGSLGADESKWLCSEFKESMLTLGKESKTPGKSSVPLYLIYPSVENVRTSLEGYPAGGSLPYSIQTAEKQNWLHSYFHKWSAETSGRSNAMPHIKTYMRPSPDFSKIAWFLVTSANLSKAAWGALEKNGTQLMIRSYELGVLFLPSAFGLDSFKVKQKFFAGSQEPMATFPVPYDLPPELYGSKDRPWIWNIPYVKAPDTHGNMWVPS

| IC50 [1] | IC50 [2] | inhibition ([3]; concentration not given here) | inhibition [1] | inhibition [3] | SMILES | GI50 [4] | Activity [5] |
| --- | --- | --- | --- | --- | --- | --- | --- |
| 17.5 µM | 28 µM | 0% |  |  | NCCCCCn1c2c(c3ccccc3c1=O)C(=O)c1ccccc1-2 |  |  |
| > 111 µM |  | 0% |  |  | O=C1c2cc(-c3ccccc3)ccc2-c2c1c1ccc([N+](=O)[O-])cc1c(=O)n2CCCNS(=O)(=O)c1ccccc1 | 0.55 µM |  |
| 47 µM | 48 µM | 0% | Dose-dependent effect |  | NCCCCCCCCCn1c2c(c3ccccc3c1=O)C(=O)c1ccccc1-2 |  |  |
| 25 µM | 35 µM | 50% |  |  | NCCCCCCn1c2c(c3ccccc3c1=O)C(=O)c1ccccc1-2 |  |  |
| > 111 µM |  | 50% |  |  | O=C1c2ccccc2-c2c1c1cc3c(cc1c(=O)n2CCCNS(=O)(=O)c1ccccc1)OCO3 | 0.617 µM |  |
| > 111 µM |  | 0% |  |  | COC(=O)c1ccc2c(c1)C(=O)c1c-2n(CCCNS(=O)(=O)c2ccccc2)c(=O)c2cc(OC)c(OC)cc12 | 12.6 µM |  |
| > 111 µM |  | 100% |  |  | O=C1c2ccccc2-c2c1c1ccc([N+](=O)[O-])cc1c(=O)n2CCCNS(=O)(=O)c1ccccc1 | 0.046 µM |  |
| 28.8 µM | 31 µM | 0% |  |  | NCCCCCCCn1c2c(c3ccccc3c1=O)C(=O)c1ccccc1-2 |  |  |
| 55.3 µM | 78 µM | 75% |  |  | NCCn1c2c(c3ccccc3c1=O)C(=O)c1ccccc1-2 |  |  |
|  | 23.4 µM | 75% |  |  | NCCCCn1c2c(c3ccccc3c1=O)C(=O)c1ccccc1-2 |  |  |
| 48 µM | 49 µM | 20% |  |  | NCCCCCCCCn1c2c(c3ccccc3c1=O)C(=O)c1ccccc1-2 |  |  |
| > 111 µM |  | 75% |  |  | COc1cc2c3c(n(CCCNS(=O)(=O)c4ccccc4)c(=O)c2cc1OC)-c1ccccc1C3=O | 1.35 µM |  |
| > 111 µM |  |  |  | inactive | O=C1c2ccccc2-c2c1c1ccccc1c(=O)n2CCNS(=O)(=O)c1ccc(Br)cc1 |  |  |
| > 111 µM |  |  |  | inactive | Cc1ccc(S(=O)(=O)NCCCCCCCCCCCCn2c3c(c4ccccc4c2=O)C(=O)c2ccccc2-3)cc1 |  |  |
| > 111 µM |  |  |  | inactive | O=C1c2ccccc2-c2c1c1ccccc1c(=O)n2CCCCCCCCCCCCNS(=O)(=O)c1ccccc1 |  |  |
| > 111 µM |  |  |  | inactive | O=C1c2ccccc2-c2c1c1ccccc1c(=O)n2CCCCCCCCCCNS(=O)(=O)c1ccccc1 |  |  |

| SMILES | IC50 [1] | IC50 [2] | inhibition ([3]; concentration not given here) | inhibition [1] | inhibition [3] | GI50 [4] | Activity [5] |
| --- | --- | --- | --- | --- | --- | --- | --- |
| NCCCn1c2c(c3ccccc3c1=O)C(=O)c1ccccc1-2 |  | 29.5 µM | 75% |  |  |  | Active |
| NCCCCCCCCCCCCn1c2c(c3ccccc3c1=O)C(=O)c1ccccc1-2 | 15.1 µM | 33 µM | 0% |  |  |  |  |
| NCCCCCCCCCCn1c2c(c3ccccc3c1=O)C(=O)c1ccccc1-2 | 14.1 µM | 21.3 µM | 0% |  |  |  |  |
| NCCCCCCCCCCCn1c2c(c3ccccc3c1=O)C(=O)c1ccccc1-2 | 12.8 µM | 14.1 µM | 20% |  |  |  |  |

— ChEMBL document CHEMBL2057156, “Synthesis and biological evaluation of the first dual tyrosyl-DNA phosphodiesterase I (Tdp1)-topoisomerase I (Top1) inhibitors” (J Med Chem, 2012)
